Source: PubChem BioAssay (The Scripps Research Institute Molecular Screening Center)
Compounds with a hit are over-represented: about 1.8% of the library has one in this group of screens.
CHRM4 antagonist: blocks acetylcholine activation of human M4 receptor. P08173. CHO-hM4 cells, ACh EC80, Fluo-8 calcium fluorescence. inhibition, % at 3 µM. 0.73% of 360,000 active. AID 624125;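 active = inhibition above its plate's cutoff, the mean inhibition of sample wells plus 3 SD, cut at about 27% in these data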;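 note: 0% = acetylcholine EC80 with DMSO and 100% = DMSO without agonist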
M5 ag: CHRM5 agonism in calcium assay. CHO-K1 hM5 cells, Fluo-8 calcium fluorescence; 0% DMSO wells, 100% maximal acetylcholine response. activation, % at 3 µM. 0.19% of 360,000 active. P08912. AID 624037;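 active = activation above the run's mean over test compounds plus 3 SD, cut at about 23% in these data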;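 note: signal is peak over basal fluorescence ratio across the kinetic read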
Target sequence (P08912 whole entry, looked up): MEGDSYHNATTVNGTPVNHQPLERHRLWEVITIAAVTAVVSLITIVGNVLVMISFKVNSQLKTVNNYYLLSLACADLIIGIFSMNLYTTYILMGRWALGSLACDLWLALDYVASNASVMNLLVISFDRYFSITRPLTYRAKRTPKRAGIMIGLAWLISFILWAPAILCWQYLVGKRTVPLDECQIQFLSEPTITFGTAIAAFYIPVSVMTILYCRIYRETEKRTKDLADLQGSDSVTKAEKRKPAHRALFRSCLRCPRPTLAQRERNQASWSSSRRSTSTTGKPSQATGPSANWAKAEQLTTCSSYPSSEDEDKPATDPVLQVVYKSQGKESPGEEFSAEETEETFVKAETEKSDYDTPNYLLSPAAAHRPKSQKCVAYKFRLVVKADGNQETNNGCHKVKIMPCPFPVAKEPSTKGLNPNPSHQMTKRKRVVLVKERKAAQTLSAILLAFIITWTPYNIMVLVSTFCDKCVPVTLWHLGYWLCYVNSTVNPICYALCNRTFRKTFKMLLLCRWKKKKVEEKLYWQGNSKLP
CHRM5 antagonist: blocks acetylcholine activation of human M5 receptor; P08912; CHO-hM5 cells, Fluo-8 calcium fluorescence, ACh EC80; inhibition, % at 3 µM; 0.59% of 360,000 active;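 active = inhibition above a per-plate cutoff, the mean of that plate's test compounds plus 3 SD, cut at about 27% in these data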;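 note: 0% = acetylcholine EC80 with DMSO and 100% = DMSO without agonist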
CHRM4 agonist: agonists of human muscarinic M4 receptor (CHRM4) | AID 624127 | P08173 | activation, % at 3 µM | CHO-K1 hM4/Gqi5, Fluo-8 calcium fluorescence; vehicle 0%, full acetylcholine response 100% | 0.14% of 360,000 active;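 active = activation above the run mean over all test wells plus 3 SD, cut at about 32% in these data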;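 note: peak over basal fluorescence ratio per well then scaled between controls; 0% = DMSO wells and 100% = acetylcholine at EC100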
M5 PAM: CHRM5 positive allosteric modulation; P08912; CHO-K1 hM5, Fluo-8 calcium, ACh EC20 PAM; 0% = ACh EC20, 100% = ACh EC100; activation, % at 3 µM; 0.3% of 360,000 active; AID 624038;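 active = activation above the run cutoff, the mean activation of all test compounds plus 3 SD, cut at about 18% in these data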
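Test system: CHO-K1 hM5 cells / Doses: single-point, 3 µM nominal / Times: Post-acetylcholine fluorescence recording 140 s / Technique: Fluo-8 calcium fluorescence / Measure: Max/basal fluorescence ratio as % of EC20–EC100 ACh window / Benchmarks: low control EC20 acetylcholine (0%), high control EC100 acetylcholine (100%) / Replicates: one well per compound, no replicates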
CHRM4 PAM: potentiates acetylcholine response at human M4 receptor; CHO-K1 hM4/Gqi5, Fluo-8 calcium fluorescence, ACh EC20; 0% = ACh EC20, 100% = maximal ACh; activation, % at 3 µM; P08173; 0.4% of 360,000 active;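 active = activation above its plate's cutoff, the mean activation of sample wells plus 3 SD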
Numbers without * were called inactive.

SMILES	CHRM4 antagonist	M5 ag	CHRM5 antagonist	CHRM4 agonist	M5 PAM	CHRM4 PAM
COC(=O)c1ccc2c(c1)C(C)(C)C(/C=C/c1ccccc1O)=[N+]2C	2	23*	4	7	9	-10
COc1ccc(CCNC(=O)COC(=O)C2CC2)cc1OC	-18	0	-13	1	20*	3
CNC(=O)CSc1nnc(-c2ccco2)n1-c1ccc(C)cc1	-4	-5	2	2	5	10
Cc1cc(C(C)(C)C)cc(C)c1C[n+]1ccc2ccccc2c1	29*	-8	12	0	-5	-13
Cc1noc(C)c1CSCC(=O)N1CCN(c2ccc([N+](=O)[O-])cc2)CC1	18	2	29*	18	-25	-16
CCN=C(NCC)SC1CC(=O)N(c2ccc(OC)cc2)C1=O (centres undefined)	19	7	17	30	-22	-9
O=C(CCCN1C(=O)c2ccccc2C1=O)Nc1ccc(S(=O)(=O)N2CCCCC2)cc1	-20	2	-7	13	3	5
CCOC(=O)/C=C/[C@H]1CCc2cccc(C)c2O1	-1	-1	14	2	1	11
Clc1cccc(CNc2ccn3nc(-c4ccccc4)cc3n2)c1	-4	1	-6	5	11	16*
Cc1oc(-c2ccccc2)cc1C(=O)Nc1cccc(C(=O)O)c1	-5	-4	-2	1	14	43*
CN(c1ccccc1)S(=O)(=O)c1cccc(NC(=O)c2nn(C)c(=O)c3ccccc23)c1	13	-6	12	16	-47	-12
CC(C)C(O)(C#CCN1CCCCC1)C(C)C	1	-8	31*	0	-19	-6
Cc1ccccc1NC(=O)CSc1nnc(Cc2ccccc2)c(=O)n1N	-5	1	-6	0	7	2
O=[N+]([O-])c1cc([N+](=O)[O-])c(Oc2ccc(F)cc2F)cc1NN1CCCCC1	-16	5	-11	3	3	27*
CCOc1cc(/C=C2\SC(=O)N(CC(=O)Nc3ccccc3F)C2=O)cc([N+](=O)[O-])c1O	-2	0	-1	-1	23*	11
Cc1[nH]n(-c2ccccc2)c(=O)c1/C=N/NC(=O)c1ccc(O)cc1O	-1	-3	13	-2	-5	2
NCCc1nnc(SCc2ccc(F)cc2)o1	-2	-7	-3	0	3	1
C[C@@H](O)Cc1cn(CC(=O)NCCCCCCCCCCC(=O)N2CCNCC2)nn1	4	-3	5	1	5	5
Cc1nc2scc(C)n2c(=O)c1S(=O)(=O)NCC1CCN(Cc2ccc(Cl)cc2)CC1	65*	-8	3	1	-2	-14
Cc1c(Cl)cccc1NC(=O)CNC(=O)c1ccc2c(c1)OCCO2	-40	1	0	3	0	22*
COc1ccccc1NS(=O)(=O)c1ccc(C)c(C(=O)NCC2(N(C)C)CCCCC2)c1	-4	-5	4	0	-4	5
Cc1ccc(S(=O)(=O)NC(=O)C2(C)CCN2C(=O)c2c(C)noc2C)cc1 (centres undefined)	-13	0	0	1	2	4
COc1ccc(CCNC(=O)COC(=O)c2cc(S(=O)(=O)NCc3ccccc3)ccc2O)cc1OC	19	2	-14	2	7	32*
COc1ccc(C(CCNCc2ccc(N(C)C)cc2)C(C)C)cc1 (centres undefined)	42*	3	19	27	-29	-52
O=C(Nc1ccc(O)c(-c2nc3ccccc3s2)c1)C1=COCCO1	79*	-4	23	2	-20	-41
SMILES	CHRM4 antagonist	M5 ag	CHRM5 antagonist	CHRM4 agonist	M5 PAM	CHRM4 PAM
Cc1nc2c(=O)n(C)c(=O)n(C)c2nc1Cl	25	-3	28*	-2	-12	-12
Cc1cc(C)c(N(CC(=O)NCc2ccccc2)C(=O)c2csnn2)c(C)c1	-17	2	-14	2	23*	-1
COc1cc(Cl)c(C)cc1NC(=O)CSC1=NCCS1	4	-2	8	0	-11	-3
CN(C)CCCNc1oc(/C=C/c2ccccc2)nc1C#N	-5	3	24	1	32*	4
Cc1csc(NC(=O)CSc2nnc(Cn3c(=O)sc4ccccc43)n2-c2ccccc2)n1	-5	3	6	4	-6	29*
CCOC(=O)N1Cc2cc3ccccc3nc2C1	-4	1	5	1	-1	3
CCN(CC)CCNC(=O)c1ccc(NC(=O)c2ccc3c(c2)CCC3)cc1	-16	-10	-1	1	-2	-4
S=C(NCc1ccccc1)Nc1ccc(Cl)cc1	5	4	18	20	-21	-12
CC(=O)NCCNc1nc(NCc2cccs2)nc2ccsc12	1	2	0	5	-4	-7
Cc1nn(-c2ccc(C(=O)O)cc2)c(N)c1-c1ccccc1	-7	-4	4	0	-1	-3
CNc1cccc(-c2ccc(N3CCN(C)CC3)nc2)n1	-4	0	1	0	4	2
Cn1c(SCc2nc3ccccc3[nH]2)nnc1-c1cnccn1	0	-2	3	2	19*	-5
Cc1cc(OC(=O)Nc2ccccc2)ccc1Cl	-12	4	-2	4	-4	0
CCN1CCN(c2ncnc3c2nnn3Cc2ccccc2)CC1	-6	-10	2	2	-7	2
COc1ccc(C)cc1Nc1n[n+](-c2ccccc2)c(-c2c(OC)ccc3ccccc23)s1	17	-2	27*	21	-31	-6
Cc1onc(-c2ccccc2)c1C(=O)NC(=S)NNC(=O)c1ccccc1O	2	20	-1	44*	-17	-13
